Screening data from PubChem.
A selection: hits, their analogues and other compounds. The true share with any hit is near 3.5%.
MrgX1 PAM: allosterically activates human MrgX1 receptor signaling; MrgX1-HEK293, Fluo-4 calcium flux, FDSS; stronger effect = higher value; B-score at 10 µM; 310,000 tested, 0.63% active; AID 588675;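 active means plate-corrected calcium response at least 3 library SD above typical, normal starting fluorescence, not activating the receptor alone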;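 further: compound read alongside a low EC10 to EC30 dose of BAM8-22 agonist; peak minus trough fluorescence over baseline measured at the second addition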
Target sequence (Q96LB2 whole entry, looked up): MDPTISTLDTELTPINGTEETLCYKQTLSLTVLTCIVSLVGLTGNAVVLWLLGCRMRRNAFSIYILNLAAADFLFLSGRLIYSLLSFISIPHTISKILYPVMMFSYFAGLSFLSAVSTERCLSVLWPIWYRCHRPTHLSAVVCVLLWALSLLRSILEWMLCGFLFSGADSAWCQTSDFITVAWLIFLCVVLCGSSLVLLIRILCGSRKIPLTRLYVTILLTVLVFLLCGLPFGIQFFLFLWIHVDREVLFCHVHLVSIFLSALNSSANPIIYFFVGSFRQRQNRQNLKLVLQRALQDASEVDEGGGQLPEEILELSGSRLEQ
RGS4 inh: human RGS4 inhibition; 310,000 tested, 0.45% active; B-score at 10 µM; HEK293 M3R/RGS4 inducible, Fluo-4 calcium flux; stronger effect = higher value; triggered by carbachol at its EC20; AID 463165;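 active means B-score, a plate-corrected calcium signal, over three deviations above library mean, with baseline fluorescence within five deviations of library mean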;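 further: RGS4 expression induced by doxycycline in cells with stable M3 receptor; B-score is computed from the integrated fluorescence ratio over baseline after carbachol; higher B-score means a larger calcium signal and so more RGS4 inhibition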
Target sequence (P49798 whole entry, looked up): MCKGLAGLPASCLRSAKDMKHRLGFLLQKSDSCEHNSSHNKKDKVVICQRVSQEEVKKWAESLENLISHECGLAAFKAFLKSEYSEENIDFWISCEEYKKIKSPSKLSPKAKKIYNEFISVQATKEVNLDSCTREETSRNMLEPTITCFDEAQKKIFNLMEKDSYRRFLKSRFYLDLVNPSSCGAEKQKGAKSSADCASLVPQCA
RGS4 pot: potentiators or activators of RGS4; HEK293 M3R/inducible RGS4, carbachol calcium flux Fluo4; stronger effect = lower value; B-score at 10 µM; 310,000 tested, 0.92% active;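 active means B-score of the integrated calcium signal more than 4 SD below the library mean, with starting fluorescence not abnormally high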;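 further: negative B-score means reduced calcium response which marks RGS4 activation or potentiation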
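test system = HEK293 cells with stable M3R and inducible RGS4 | schedule = recording 10 s baseline at 1 Hz, 100 s post-agonist | technique = Fluo4-AM (2 µM) calcium-flux fluorescence, kinetic read | measure = Agonist-evoked peak-minus-minimum fluorescence over baseline, integrated ratio, B score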
MrgX1 antag: blocks BAM8-22 activation of human MrgX1 receptor; 310,000 tested, 1.3% active; B-score at 10 µM; Q96LB2; MRGX1-HEK293 calcium flux, Fluo-4, BAM8-22 antagonism; stronger effect = lower value;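 active means calcium-response B-score plate-corrected more than 3 library SD below zero, starting fluorescence within 5 deviations, no agonist response on first addition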;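 further: peak minus trough fluorescence over baseline after final BAM8-22 challenge near maximal dose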
MrgX1 agonist: activates human MrgX1 receptor signaling; Q96LB2; MrgX1-HEK293 cells, Fluo-4 calcium fluorescence, agonist mode; stronger effect = higher value; B-score at 10 µM; AID 588627; 310,000 tested, 0.44% active;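 active means calcium response B-score plate-corrected fluorescence ratio at least 3 library SD, with starting fluorescence B-score inside 5 SD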
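Material – MrgX1-expressing HEK293 cells · Input – 15,000 cells seeded per well · Dosing – compound as first of three additions · Times – overnight seeding, then 1 h dark dye loading · Measured by – kinetic Fluo-4 NW fluorescence of intracellular calcium · Read-out – B-scored fluorescence response ratio · Benchmarks – positive and negative control wells on each plate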
Active calls of the source: *; i = inactive; ! = a repeat was not active.

SMILES | MrgX1 PAM | RGS4 inh | RGS4 pot | MrgX1 antag | MrgX1 agonist
CC(C)(C)N(Cc1ccccc1)C(=O)CSc1nc2ccccc2c(=O)[nH]1 | i | i | i | i | i
COc1ccc(CNCCc2ccc(Cl)cc2)cc1OCc1ccccc1 | i | i | i | -5.8* | i
O=C(C1CCC1)N1CCc2cc(S(=O)(=O)NC3CCCC3)ccc21 | i | i | i | i | i
Cc1ccc(NC(=O)CCNS(=O)(=O)c2ccc(Br)cc2)cc1S(=O)(=O)N1CCOCC1 | i | i | i | i | i
COc1cc(/C=C(\C#N)c2nc3ccccc3[nH]2)cc(OC)c1O | i | i | i | i | 44*
CCC(C)(C)NC(=O)C(c1ccc(F)cc1)N(Cc1cccs1)C(=O)c1cnccn1 (centres undefined) | i | i | i | -5.3* | i
O=C(CCN1C(=O)/C(=C\c2ccccc2)SC1=S)Nc1ccc(C(=O)O)cc1 | 14* | i | i | i | i
CC(=O)N1c2ccc(S(=O)(=O)N3CCCCC3)cc2CC1C(=O)NCc1ccccc1C (centres undefined) | i | i | i | i | i
COc1ccc(C2=C(Nc3ccc(F)cc3)c3ccccc3C2=O)cc1 | i | i | i | i | i
COc1ccc(-c2cc(C(=O)NCc3ccco3)c3ccccc3n2)cc1 | i | i | i | i | i
O=C(Oc1ccc(-c2cnc3ccccc3n2)cc1)c1cc([N+](=O)[O-])ccc1Cl | i | i | i | -4.9* | i
O=c1ccnc(Sc2ncccc2[N+](=O)[O-])[nH]1 | i | i | i | -5* | i
O=C(Nc1nc(-c2ccc(F)c(F)c2)cs1)c1cc([N+](=O)[O-])ccc1N1CCOCC1 | i | i | i | i | i
CCCCCCCC(=O)NNC(=O)Cc1ccccc1 | i | i | i | -6.9* | i
Cc1nc2ccccc2n1CCOc1ccccc1 | i | i | i | i | i
CC(C)Cn1c(-c2ccncc2)n[nH]c1=S | i | i | i | i | i
N#C/C(=C\c1ccc(-c2ccc(C(=O)O)cc2)o1)C(=O)Nc1ccc(F)cc1 | i | i | i | -4.6* | i
COCCN(Cc1cc2cc(C)ccc2[nH]c1=O)S(=O)(=O)c1ccc(Cl)cc1 | i | i | i | i | i
Cn1c(/C(C#N)=C(\O)c2cccc(F)c2)nc2ccccc21 | i | i | i | -5.4* | i
COc1ccc2c(c1)C=C(CN1CCN(C3CCCC3)C(CCO)C1)CO2 (centres undefined) | i | i | -7* | i | i
Cc1cccc(C)c1-n1c(C)cc(/C=N\Nc2ccc([N+](=O)[O-])cn2)c1C | i | i | i | -5* | i
Cc1cc(S(=O)(=O)NCCCN2CCOCC2)c(Cl)cc1Cl | i | i | i | i | i
CN(C)c1ncnc2sc(-c3ccccc3)cc12 | i | i | i | -7.1* | i
Cc1cccc(NC(=O)c2ccc(N3C(=O)C4CCCCC4C3=O)cc2)c1C (centres undefined) | i | i | i | i | i
CCOc1ccc2nc(N3CCC(C(=O)N4CCN(c5ncccn5)CC4)CC3)sc2c1 | i | i | i | -8.1* | i
SMILES | MrgX1 PAM | RGS4 inh | RGS4 pot | MrgX1 antag | MrgX1 agonist
COCCn1c(C)cc(C(=O)COC(=O)c2ccc([N+](=O)[O-])o2)c1C | i | i | i | i | i
O=C(O)C(c1ccccc1)N1C(=O)/C(=C\c2ccc(O)c(O)c2)SC1=S (centres undefined) | i | i | i | i | 27*
COc1ccc(S(=O)(=O)N(C)CC(=O)NCCC2=CCCCC2)cc1OC | i | i | i | -5.9* | i
Cc1ccc(C2C3CN(C(C)C)CC=C3C(C#N)=C(N)C2(C#N)C#N)cc1 (centres undefined) | i | i | -7.1* | i | i
Oc1ccc2ccccc2c1CN1CCN(C/C=C/c2ccccc2)CC1 | i | i | -7.8* | i | i
Cc1cccc2sc(N(CCCN(C)C)C(=O)c3ccc(Cl)s3)nc12 | i | i | -8.3* | i | i
C/C(NCCN1CCOCC1)=C(\C#N)C(N)=O | i | i | i | i | i
CCCCN(C(=O)c1cccc(S(=O)(=O)N2CCN(Cc3ccccc3)CC2)c1)c1ccccc1 | i | i | i | -4.7* | i
CCOC(=O)c1cnc(SCC(=O)Nc2ccc(NC(=O)CC)c(OC)c2)nc1N | i | i | i | i | i
O=S(=O)(NC1CC(NS(=O)(=O)OCC(Cl)(Cl)Cl)C2CCCCC12)OCC(Cl)(Cl)Cl (centres undefined) | i | i | i | i | i
CCn1ccnc1CN(C)C(=O)c1cc(COc2ccccc2SC)on1 | i | i | -7.6* | i | i
NC(=Nc1ccccc1)Nc1ccccc1 | i | i | -8.5* | i | 84*
O=[N+]([O-])c1cc([N+](=O)[O-])c2cc3ccccc3nc2c1 | i | 14* | i | i | 28*
CN(C(=O)c1cc(COc2ccc(F)cc2Cl)on1)C1CCCc2ccccc21 (centres undefined) | i | i | -7.2* | i | i
COC1=C(Nc2ccc(C)cc2)C(=O)c2ccccc2C1=O | 17* | i | i | i | i
CCOc1cc(C(=O)NC2CCCCCCC2)cc(OCC)c1OCC | i | i | i | i | i
O=C(NC(=S)Nc1ccccc1F)c1ccc(Br)o1 | i | i | i | i | i
Cc1ccc(S(=O)(=O)N2CCC(=O)N(C(COCc3ccc(C(F)(F)F)cc3)Cc3ccccc3)CC2)cc1 (centres undefined) | i | i | -7.3* | i | i
Cc1ccc(S(=O)(=O)NCCc2ccccc2)cc1 | i | i | i | i | i
C=CCN1CN(S(=O)(=O)c2cccc(Cl)c2)c2nc3ccccc3nc21 | i | i | i | i | i
O=C(N/N=C/c1cn(-c2cccs2)nc1-c1ccccc1)c1ccccc1O | i | i | i | -8.3* | i
COc1ccc2[nH]c(C(=O)NCc3ccccc3)c(C)c2c1 | i | i | i | i | i
CC(C)N1C(=O)CCC1C(=O)N1CCC(Cc2ccccc2)CC1 (centres undefined) | i | i | i | -5.9* | i
